ChEMBL document CHEMBL1121598, “Acylthioxanthenes: agents which selectively reduce decerebrate rigidity in the cat” (1980)

Experiments:
Assay type in all cases: functional
Felis catus [1] = assay: Reduction of the integrated electromyographic response by 50% in cat after intravenous administration
In short: (§1)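 Intercollicular decerebration of cats (midbrain sectioned between colliculi) under halothane, anesthesia then stopped; ≥1 h later, integrated EMG of quadriceps recorded in response to controlled stretches. Drug infused iv in saline in graded doses, stretch response repeated; dose (μmol/kg iv) reducing stretch response by 50% determined.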

Mus musculus = assay: Reduction of locomotor activity count to 50% of the control in mouse after oral administration
In short: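 Mouse locomotor activity by Dews method, modified: drug given orally, activity measured for 5 min starting 1 h later. Dose (μmol/kg po) reducing locomotor activity count to 50% of control determined.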

[2] = Ratio of motor activity and activity A
Felis catus [3] = assay: Reduction of the integrated electromyographic response by 50% in cat after peroral administration
Felis catus [4] = assay: Dose of compound to reduce the integrated electromyographic response by 50% in cat after peroral administration; Range is 5.5-13.7
Felis catus [5] = assay: Dose of compound to reduce the integrated electromyographic response by 50% in cat after peroral administration; Range is 5.1-12.5
Felis catus [6] = assay: Dose of compound to reduce the integrated electromyographic response by 50% in cat after intravenous administration; value from second experiment.; in short: as §1

Compound	Activity A (Felis catus [1])	Locomotor activity (Mus musculus)	Ratio [2]	Activity B (Felis catus [3])	Activity B (Felis catus [4])	Activity B (Felis catus [5])	Activity A (Felis catus [6])
CCCCC(=O)c1ccc2c(c1)/C(=C\C(C)CN(C)C)c1ccccc1S2 (configuration not stated)	3.29 µM/kg	132 µM/kg	40	–	–	–	–
CCC(=O)c1ccc2c(c1)/C(=C\CCN1CCOCC1)c1ccccc1S2	0.27 µM/kg	125 µM/kg	463	–	–	–	–
CC(C)C(=O)c1ccc2c(c1)/C(=C\CCN(C)C)c1ccccc1S2	0.4 µM/kg	89 µM/kg	218	–	–	–	–
CN(C)CC/C=C1/c2ccccc2Sc2ccc(Cl)cc21 [CHLORPROTHIXENE]	0.39 µM/kg	11 µM/kg	28	2.1 µM/kg	–	–	–
CC(=O)c1ccc2c(c1)/C(=C\CCN(C)C)c1cc(Cl)ccc1S2 (stereo in doubt; 33) [listing 1 of 2 here]	0.53 µM/kg	89 µM/kg	–	>5.4 µM/kg	–	–	–
CN(C)CCCN1c2ccccc2Sc2ccc(Cl)cc21 [CHLORPROMAZINE]	0.25 µM/kg	39 µM/kg	–	2 µM/kg	–	–	–
CC(=O)c1ccc2c(c1)N(CCCN(C)C)c1ccccc1S2 [ACEPROMAZINE]	0.03 µM/kg	11 µM/kg	393	1 µM/kg	–	–	–
CCC(=O)c1ccc2c(c1)C(CCCN(C)C)c1cc(Cl)ccc1S2 (configuration not stated)	6.17 µM/kg	343 µM/kg	56	–	–	–	–
CN(C)CC/C=C1/c2ccccc2C=Cc2ccc(Cl)cc21	4.01 µM/kg	103 µM/kg	26	>6.1 µM/kg	–	–	–
CC(=O)c1ccc2c(c1)C(CCCN(C)C)c1ccccc1S2 (configuration not stated)	0.9 µM/kg	57 µM/kg	63	–	5.5 µM/kg	–	–
CCCC(=O)c1ccc2c(c1)/C(=C\CCN(C)C)c1ccccc1S2	1.5 µM/kg	>501 µM/kg	334	–	–	5.1 µM/kg	–
CC(=O)c1ccc2c(c1)/C(=C\CCN(C)C)c1cc(Cl)ccc1S2 (stereo in doubt; 32) [listing 1 of 2 here]	0.81 µM/kg	96 µM/kg	–	–	–	–	–
CCCCC(=O)c1ccc2c(c1)/C(=C\CCN(C)C)c1ccccc1S2	1.35 µM/kg	–	–	–	–	–	–
CCC(=O)c1ccc2c(c1)/C(=C\CCN(C)C)c1cc(Cl)ccc1S2	1.08 µM/kg	695 µM/kg	644	>9.6 µM/kg	–	–	–
CC(=O)c1ccc2c(c1)/C(=C\CCN(C)C)c1cc(Cl)ccc1S2 (stereo in doubt; 32) [listing 2 of 2 here]	–	–	119	–	–	–	–
CCC(=O)c1ccc2c(c1)C(=C1CCN(C)CC1)c1ccccc1S2	0.68 µM/kg	96 µM/kg	141	–	–	–	–
CC(=O)c1ccc2c(c1)N(CC(C)CN(C)C)c1cc(Cl)ccc1S2 (configuration not stated)	0.32 µM/kg	161 µM/kg	506	1 µM/kg	–	–	–
CCCC(=O)c1ccc2c(c1)/C(=C\C(C)CN(C)C)c1ccccc1S2 (configuration not stated)	1.22 µM/kg	195 µM/kg	160	–	–	–	–
CCC(=O)c1ccc2c(c1)/C(=C\C(CC)CN(C)C)c1ccccc1S2 (configuration not stated)	4.14 µM/kg	280 µM/kg	68	–	–	–	–

Compound	Activity A (Felis catus [1])	Locomotor activity (Mus musculus)	Ratio [2]	Activity B (Felis catus [3])	Activity B (Felis catus [4])	Activity B (Felis catus [5])	Activity A (Felis catus [6])
CCC(=O)c1ccc2c(c1)/C(=C\CCN(C)C)c1ccccc1S2 (stereo in doubt; 35) [listing 1 of 2 here]	0.45 µM/kg	339 µM/kg	–	1.9 µM/kg	–	–	–
CC(=O)c1ccc2c(c1)C(CC(C)CN(C)C)c1ccccc1S2 (configuration not stated)	2.08 µM/kg	377 µM/kg	181	>13 µM/kg	–	–	–
CC(/C=C1/c2ccccc2Sc2ccc(C(=O)C(C)C)cc21)CN(C)C (configuration not stated)	0.67 µM/kg	145 µM/kg	216	–	–	–	–
CC(=O)c1ccc2c(c1)C(O)(CC(C)CN(C)C)c1ccccc1S2 (configuration not stated)	3.17 µM/kg	–	–	–	–	–	>21.18 µM/kg
CCC(=O)c1ccc2c(c1)/C(=C\C(C)CN(C)C)c1ccccc1S2 (configuration not stated)	0.52 µM/kg	261 µM/kg	501	>5.2 µM/kg	–	–	–
CCC(=O)c1ccc2c(c1)C(O)(CC1CCN(C)CC1)c1ccccc1S2 (configuration not stated)	19.39 µM/kg	>485 µM/kg	> 25	–	–	–	–
CCC(=O)c1ccc2c(c1)/C(=C\CCN1CCN(C)CC1)c1ccccc1S2	0.67 µM/kg	42 µM/kg	43	–	–	–	–
CC(CN1c2ccccc2Sc2ccc(S(=O)(=O)N(C)C)cc21)N(C)C (configuration not stated) [FONAZINE]	4.67 µM/kg	860 µM/kg	184	8.1 µM/kg	–	–	–
CC(=O)c1ccc2c(c1)/C(=C\C(C)CN(C)C)c1cc(Cl)ccc1S2 (configuration not stated)	1.19 µM/kg	192 µM/kg	161	–	–	–	–
CCC(=O)c1ccc2c(c1)/C(=C\C(C)CN1CCOCC1)c1ccccc1S2 (configuration not stated)	6.5 µM/kg	>659 µM/kg	> 101	–	–	–	–
CCC(=O)c1ccc2c(c1)/C(=C\C(C)CN(C)C)c1cc(Cl)ccc1S2 (configuration not stated)	1.3 µM/kg	534 µM/kg	411	>9.3 µM/kg	–	–	–
CCC(=O)c1ccc2c(c1)/C(=C\CCN(C)C)c1ccccc1S2 (stereo in doubt; 36) [listing 1 of 2 here]	–	–	800	–	–	–	–
CC(=O)c1ccc2c(c1)/C(=C\C(C)CN(C)C)c1ccccc1S2 (configuration not stated)	1.31 µM/kg	94 µM/kg	72	–	–	–	–
CCCC(=O)c1ccc2c(c1)N(CC(C)CN(C)C)c1ccccc1S2 (configuration not stated)	0.65 µM/kg	136 µM/kg	209	1.2 µM/kg	–	–	–
CCC(=O)c1ccc2c(c1)/C(=C\CCN(C)C)c1ccccc1S2 (stereo in doubt; 35) [listing 2 of 2 here]	–	–	753	–	–	–	–
CCC(=O)c1ccc2c(c1)/C(=C\CCN(C)C)c1ccccc1S2 (stereo in doubt; 36) [listing 2 of 2 here]	0.15 µM/kg	120 µM/kg	–	1.8 µM/kg	–	–	–
CC(=O)c1ccc2c(c1)/C(=C\CCN(C)C)c1cc(Cl)ccc1S2 (stereo in doubt; 33) [listing 2 of 2 here]	–	–	168	–	–	–	–
CC(=O)c1ccc2c(c1)/C(=C\CCN(C)C)c1ccccc1S2	0.54 µM/kg	33 µM/kg	60	<5.4 µM/kg	–	–	–
